Source: PMC11966289 (ACS Omega, 2025)

How the values were obtained:
[1] = system: P. falciparum (W2 strain); assay: In vitro antiplasmodial activity; format: cell-based; conditions: Plasmodium falciparum, W2, 72 h, read-out: P. falciparum (W2 strain) IC50
Outline: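 Infected erythrocytes (2% hematocrit, 2% parasitemia) in RPMI 1640 with 60 μg/mL amikacin and 10% human serum, exposed to serially diluted test compound under 90% N2/5% CO2/5% O2 at 37 °C for 72 h. Parasite LDH measured with Malstat reagent (30 min, room temperature), then NBT/PES (1 h, dark), stopped with 5% acetic acid, absorbance 650 nm. Triplicates; chloroquine/artemisinin and DMSO controls; IC50 from dose–response.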

[2] = system: P. falciparum (D6 strain); assay: In vitro antiplasmodial activity; format: cell-based; conditions: Plasmodium falciparum, D6, 72 h, read-out: P. falciparum (D6 strain) IC50
[3] = In vitro cytotoxicity, Neutral Red assay; format: cell-based; conditions: African green monkey, Vero cells
P. berghei = assay: In vivo antiplasmodial evaluation in the P. berghei-mouse malaria model; set-up: species or system P. berghei (Swiss Webster Hsd:ND4 mice); conditions: for % Parasitemia suppression day 5 / % Parasitemia suppression day 7 / MST (mean survival time) / cure (mice without parasitemia until day 28) / survival (animals survived on day 28/total): oral gavage, mice; for parasitemia suppression: day not given
[4] = 33.33 mg/kg dose, oral gavage once daily days 0, 1, 2

Row | Structure (SMILES) | IC50 [1] [nM] | IC50 [2] [nM] | IC50 at 48 h [3] | also measured
1 | C[C@@H]1CC[C@H]2[C@@H](C)C(=O)O[C@@H]3O[C@@]4(C)CC[C@@H]1[C@]32OO4 [ART, artemisinin, reference compound] | 28.1 | 19 | > 4.76 µg/mL | 
2 | CCN(CC)CCCC(C)Nc1ccnc2cc(Cl)ccc12 (stereo not shown) [CQ, Chloroquine, reference compound] | 853 | 60 | > 4.76 µg/mL | % Parasitemia suppression day 5 (P. berghei; 33.3 mg/kg × 3 days): 100.00%; % Parasitemia suppression day 7 (P. berghei; 33.3 mg/kg × 3 days): 100.00%; MST (mean survival time) (P. berghei; 33.3 mg/kg × 3 days): 28 days; cure (mice without parasitemia until day 28) (P. berghei; 33.3 mg/kg × 3 days): 2/5; survival (animals survived on day 28/total) (P. berghei; 33.3 mg/kg × 3 days): 5/5
3 | Cc1cc(Cl)nc(N2CCN(CCNc3ccnc4cc(Cl)ccc34)CC2)n1 [Compound 5a, 7-Chloro-N-(2-(4-(4-chloro-6-methylpyrimidin-2-yl)piperazin-1-yl)ethyl)quinolin-4-amine] | 210 | 70 | > 4.76 µg/mL | 
4 | Cc1cc(Cl)nc(N2CCN(CCCNc3ccnc4cc(Cl)ccc34)CC2)n1 [Compound 5b, 7-Chloro-N-(3-(4-(4-chloro-6-methylpyrimidin-2-yl)piperazin-1-yl)propyl)quinolin-4-amine] | 350 | 100 | > 4.76 µg/mL | 
5 | Clc1ccc2c(NCCCN3CCN(c4nccc(Cl)n4)CC3)ccnc2c1 [Compound 5c, 7-Chloro-N-(3-(4-(4-chloropyrimidin-2-yl)piperazin-1-yl)propyl)quinolin-4-amine] | 230 | 62 | > 4.76 µg/mL | 
6 | Cc1cc(N2CCN(CCNc3ccnc4cc(Cl)ccc34)CC2)nc(Cl)n1 [Compound 6a, 7-Chloro-N-(2-(4-(2-chloro-6-methylpyrimidin-4-yl)piperazin-1-yl)ethyl)quinolin-4-amine] | 500 | 79 | > 4.76 µg/mL | 
7 | Cc1cc(N2CCN(CCCNc3ccnc4cc(Cl)ccc34)CC2)nc(Cl)n1 [Compound 6b, 7-Chloro-N-(3-(4-(2-chloro-6-methylpyrimidin-4-yl)piperazin-1-yl)propyl)quinolin-4-amine] | 200 | 66 | > 4.76 µg/mL | 
8 | Clc1ccc2c(NCCCN3CCN(c4ccnc(Cl)n4)CC3)ccnc2c1 [Compound 6c, 7-Chloro-N-(3-(4-(2-chloropyrimidin-4-yl)piperazin-1-yl)propyl)quinolin-4-amine] | 420 | 73 | > 4.76 µg/mL | 
9 | Cc1cc(N2CCN(CCNc3ccnc4cc(Cl)ccc34)CC2)nc(N2CCCCC2)n1 [Compound 7a, 7-Chloro-N-(2-(4-(6-methyl-2-(piperidin-1-yl)pyrimidin-4-yl)piperazin-1-yl)ethyl) quinolin-4-amine] | 40 | 32 | > 4.76 µg/mL | 
10 | Cc1cc(N2CCN(CCNc3ccnc4cc(Cl)ccc34)CC2)nc(N2CCOCC2)n1 [Compound 7b, 7-Chloro-N-(2-(4-(6-methyl-2-morpholinopyrimidin-4-yl)piperazin-1-yl)ethyl) quinolin-4-amine] | 49 | 95 | > 4.76 µg/mL | 
11 | Cc1cc(N2CCN(CCNc3ccnc4cc(Cl)ccc34)CC2)nc(N2CCSCC2)n1 [Compound 7c, 7-Chloro-N-(2-(4-(6-methyl-2-thiomorpholinopyrimidin-4-yl)piperazin-1-yl)ethyl) quinolin-4-amine] | 64 | 38 | > 4.76 µg/mL | 
12 | Cc1cc(N2CCN(CCNc3ccnc4cc(Cl)ccc34)CC2)nc(N2CCCC2)n1 [Compound 7d, 7-Chloro-N-(2-(4-(6-methyl-2-(pyrrolidin-1-yl)pyrimidin-4-yl)piperazin-1-yl)ethyl) quinolin-4-amine] | 20 | 13 | > 4.76 µg/mL | 
13 | CCN1CCN(c2nc(C)cc(N3CCN(CCNc4ccnc5cc(Cl)ccc45)CC3)n2)CC1 [Compound 7e, 7-Chloro-N-(2-(4-(2-(4-ethylpiperazin-1-yl)-6-methylpyrimidin-4-yl)piperazin-1-yl)ethyl)quinolin-4-amine] | 16 | 21 | > 4.76 µg/mL | % Parasitemia suppression day 5 (P. berghei; 11.1 mg/kg × 3 days): 94.31%; % Parasitemia suppression day 7 (P. berghei; 11.1 mg/kg × 3 days): 41.53%; MST (mean survival time) (P. berghei; 11.1 mg/kg × 3 days): 21.4 days; cure (mice without parasitemia until day 28) (P. berghei; 11.1 mg/kg × 3 days): 0/5; survival (animals survived on day 28/total) (P. berghei; 11.1 mg/kg × 3 days): 2/5; % Parasitemia suppression day 5 (P. berghei; 33.3 mg/kg × 3 days): 100.00%; % Parasitemia suppression day 7 (P. berghei; 33.3 mg/kg × 3 days): 100.00%; MST (mean survival time) (P. berghei; 33.3 mg/kg × 3 days): 28 days; cure (mice without parasitemia until day 28) (P. berghei; 33.3 mg/kg × 3 days): 5/5; survival (animals survived on day 28/total) (P. berghei; 33.3 mg/kg × 3 days): 5/5; parasitemia suppression (P. berghei; [4]): 100%; % Parasitemia suppression day 5 (P. berghei; 100 mg/kg × 3 days): 100.00%; % Parasitemia suppression day 7 (P. berghei; 100 mg/kg × 3 days): 100.00%; MST (mean survival time) (P. berghei; 100 mg/kg × 3 days): 28 days; cure (mice without parasitemia until day 28) (P. berghei; 100 mg/kg × 3 days): 5/5
14 | Cc1cc(N2CCN(CCCNc3ccnc4cc(Cl)ccc34)CC2)nc(N2CCCCC2)n1 [Compound 7f, 7-Chloro-N-(3-(4-(6-methyl-2-(piperidin-1-yl)pyrimidin-4-yl)piperazin-1-yl)propyl) quinolin-4-amine] | 34 | 15 | > 4.76 µg/mL | 
15 | Cc1cc(N2CCN(CCCNc3ccnc4cc(Cl)ccc34)CC2)nc(N2CCOCC2)n1 [Compound 7g, 7-Chloro-N-(3-(4-(6-methyl-2-morpholinopyrimidin-4-yl)piperazin-1-yl)propyl) quinolin-4-amine] | 43 | 15 | > 4.76 µg/mL | 
16 | Cc1cc(N2CCN(CCCNc3ccnc4cc(Cl)ccc34)CC2)nc(N2CCSCC2)n1 [Compound 7h, 7-Chloro-N-(3-(4-(6-methyl-2-thiomorpholinopyrimidin-4-yl)piperazin-1-yl)propyl) quinolin-4-amine] | 50 | 18 | > 4.76 µg/mL | 
17 | Cc1cc(N2CCN(CCCNc3ccnc4cc(Cl)ccc34)CC2)nc(N2CCCC2)n1 [Compound 7i, 7-Chloro-N-(3-(4-(6-methyl-2-(pyrrolidin-1-yl)pyrimidin-4-yl)piperazin-1-yl)propyl) quinolin-4-amine] | 19 | 12 | > 4.76 µg/mL | % Parasitemia suppression day 5 (P. berghei; 11.1 mg/kg × 3 days): 100.00%; % Parasitemia suppression day 7 (P. berghei; 11.1 mg/kg × 3 days): 100.00%; MST (mean survival time) (P. berghei; 11.1 mg/kg × 3 days): 27 days; cure (mice without parasitemia until day 28) (P. berghei; 11.1 mg/kg × 3 days): 3/5; survival (animals survived on day 28/total) (P. berghei; 11.1 mg/kg × 3 days): 4/5; % Parasitemia suppression day 5 (P. berghei; 33.3 mg/kg × 3 days): 100.00%; % Parasitemia suppression day 7 (P. berghei; 33.3 mg/kg × 3 days): 100.00%; MST (mean survival time) (P. berghei; 33.3 mg/kg × 3 days): 28 days; cure (mice without parasitemia until day 28) (P. berghei; 33.3 mg/kg × 3 days): 5/5; survival (animals survived on day 28/total) (P. berghei; 33.3 mg/kg × 3 days): 5/5; parasitemia suppression (P. berghei; [4]): 100%; % Parasitemia suppression day 5 (P. berghei; 100 mg/kg × 3 days): 100.00%; % Parasitemia suppression day 7 (P. berghei; 100 mg/kg × 3 days): 100.00%; MST (mean survival time) (P. berghei; 100 mg/kg × 3 days): 22.8 days; survival (animals survived on day 28/total) (P. berghei; 100 mg/kg × 3 days): 5/5; parasitemia suppression (P. berghei; at all doses (11.1, 33.3, and 100.0 mg/kg)): 100%
18 | CCN1CCN(c2nc(C)cc(N3CCN(CCCNc4ccnc5cc(Cl)ccc45)CC3)n2)CC1 [Compound 7j, 7-Chloro-N-(3-(4-(2-(4-ethylpiperazin-1-yl)-6-methylpyrimidin-4-yl)piperazin-1-yl)propyl)quinolin-4-amine] | 20 | 19 | > 4.76 µg/mL | 
19 | Cc1cc(N2CCN(CCCNc3ccnc4cc(Cl)ccc34)CC2)nc(N2CCN(C)CC2)n1 [Compound 7k, 7-Chloro-N-(3-(4-(6-methyl-2-(4-methylpiperazin-1-yl)pyrimidin-4-yl)piperazin-1-yl)propyl)quinolin-4-amine] | 22 | 19 | > 4.76 µg/mL | 
20 | Clc1ccc2c(NCCCN3CCN(c4ccnc(N5CCCCC5)n4)CC3)ccnc2c1 [Compound 7l, 7-Chloro-N-(3-(4-(2-(piperidin-1-yl)pyrimidin-4-yl)piperazin-1-yl)propyl)quinolin-4-amine] | 31 | 14 | > 4.76 µg/mL | 
21 | Clc1ccc2c(NCCCN3CCN(c4ccnc(N5CCOCC5)n4)CC3)ccnc2c1 [Compound 7m, 7-Chloro-N-(3-(4-(2-morpholinopyrimidin-4-yl)piperazin-1-yl)propyl)quinolin-4-amine] | 34 | 20 | > 4.76 µg/mL | 
22 | Clc1ccc2c(NCCCN3CCN(c4ccnc(N5CCSCC5)n4)CC3)ccnc2c1 [Compound 7n, 7-Chloro-N-(3-(4-(2-thiomorpholinopyrimidin-4-yl)piperazin-1-yl)propyl)quinolin-4-amine] | > 9830 | 4080 | > 4.76 µg/mL | 
23 | CCN1CCN(c2nccc(N3CCN(CCCNc4ccnc5cc(Cl)ccc45)CC3)n2)CC1 [Compound 7p, 7-Chloro-N-(3-(4-(2-(4-ethylpiperazin-1-yl)pyrimidin-4-yl)piperazin-1-yl)propyl) quinolin-4-amine] | 20 | 13 | > 4.76 µg/mL | 
24 | CN1CCN(c2nccc(N3CCN(CCCNc4ccnc5cc(Cl)ccc45)CC3)n2)CC1 [Compound 7q, 7-Chloro-N-(3-(4-(2-(4-methylpiperazin-1-yl)pyrimidin-4-yl)piperazin-1-yl)propyl) quinolin-4-amine] | 17 | 14 | > 4.76 µg/mL | 
25 | COc1cccc2c1C(=O)c1c(O)c3c(c(O)c1C2=O)C[C@@](O)(C(=O)CO)C[C@@H]3O[C@H]1C[C@H](N)[C@H](O)[C@H](C)O1 [doxorubicin, reference compound] |  |  | 8600 ± 400 nM | 
